Screening results from PubChem BioAssay.
The full list was thinned out, with hits kept by preference.
H69AR growth 86K: growth inhibitors of human H69AR lung tumor cells; H69AR lung tumor viability, ATP luminescence, 72 h; active compounds read low; viability, % at 10 µM; 85,000 compounds, 6% hits;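 active means viability at or below 40%; inactive means viability above 40%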;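 further: multidrug resistant small cell line overexpressing MRP-1 efflux transporter; 100% = mean luminescence of untreated control wells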
HUVEC prolif 384: inhibitors of human endothelial cell proliferation | HUVEC proliferation, CellTiter-Glo luminescence, 72 h; active compounds read low | viability, % at 10 µM (by protocol) | 86,000 compounds, 1.1% hits | AID 648;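 active means viability at or below 30%; inactive means viability above 30%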;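 further: 100% = median luminescence of DMSO-only cell control wells on each plate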
bCat KO growth: beta-catenin-lacking colon tumor cell growth suppression; AID 818; HCT116 beta-catenin knockout viability, CellTiter-Glo, 60 h; active compounds read low; viability, % at 10 µM; 140,000 compounds, 1.5% hits;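 active means viability at or under a set limit, the compound median less 4 SD, cut at about 6% in these data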;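 further: 0% = Hyamine 1622 control at 20 µM and 100% = untreated cell control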
PTEN del growth: growth suppressors of cells with PTEN tumor suppressor deletion; HCT116 PTEN-null viability, CellTiter-Glo, 60 h; active compounds read low; viability, % at 10 µM; 140,000 compounds, 1.2% hits;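 active means viability at or below a set limit, 4 SD under the median of all tested compounds, cut at about 3.7% in these data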;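 further: PTEN knockout HCT116 line with beta catenin targeted HCT116 as companion control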
PTK2B oligo ant: Pyk2 (human) oligomerization antagonism; Q293 cells, Pyk2 FERM NanoBiT luminescence; active compounds read low; 99,000 compounds, 0.83% hits; z-score (the deposit names both 25 µM and 10 µM); AID 1347419;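 active means Z-score of -3 or lower, scaled per plate to the spread of control and sample wells; inactive means z-score above -3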;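 further: negative z-score means lost luminescence so less FERM oligomerization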
Fibroblast inh: blocks proliferation of human lung fibroblasts. viability, % at 10 µM. 85,000 compounds, 1.1% hits. LL 47 human lung fibroblast viability, ATP luminescence; active compounds read low;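 active means viability at or below 50% in the single dose screen; inactive means viability above 50%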;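 further: compound exposure lasted 72 h before the ATP readout; 100% = median luminescence of untreated cell-only wells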
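Benchmarks: Cell-only wells, no compound | Test system: LL 47 human lung fibroblasts, passage 12 or lower | Input: 1,150 cells/well | Measured by: CellTiter-Glo luminescence measuring cellular ATP | Medium: IMEM, 15% FBS supplement | Schedule: Overnight attachment after seeding, then 72 h compound exposure at 37 °C | Doses: Compound addition at 0.1% DMSO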
* hit, by the source's call; · = not tested or not shown.

SMILES	H69AR growth 86K	HUVEC prolif 384	bCat KO growth	PTEN del growth	PTK2B oligo ant	Fibroblast inh
COc1ccc(-c2n[nH]c(C)c2-c2cnn(-c3ccccc3)c2)c(O)c1	66	90	86	87	-0.58	98
O=C(CCCNC(=O)/C(=C\c1ccc(F)cc1)NC(=O)c1ccccc1)OCc1ccccc1	·	·	92	88	0.2	·
Cc1ccccc1N1C(=O)C(Oc2ccc(Cl)cc2)C1CNC(C)(C)C (configuration not stated)	·	·	61	58	-1.1	·
CCCCC(=O)NC(c1cccc([N+](=O)[O-])c1)c1c(OC(C)=O)ccc2ccccc12 (configuration not stated)	4.6*	80	61	56	-4.3*	89
COc1cccc(C(=O)Oc2ccccc2/C=C\C(=O)c2cc3ccccc3o2)c1	·	·	2.2*	1.1*	·	·
CCn1c(Cc2ccc(OC)cc2)nnc1SCC(=O)Nc1cccc(C(=O)OC)c1	95	97	0.9*	0.6*	-0.88	48*
CCOC(=O)c1cc(C#N)c(SCC(=O)c2cc(C#N)c(SC)nc2C)nc1C	12*	63	·	·	-2.5	·
COc1ccc(NC(=O)c2cc(CN3C(=O)c4ccccc4C3=O)ccc2OC)cn1	17*	62	94	86	-0.95	·
O=C(N/N=C/c1ccc2cccc(OCc3ccccc3)c2n1)c1ccc(Cl)cc1	·	·	75	64	-3.1*	·
Cn1c(C(=O)OC(C(=O)NC2CCCC2)c2ccncc2)cc2sccc21 (configuration not stated)	79	96	96	88	-1.3	97
COc1cccc2sc(NC(=O)c3ccc(Br)s3)nc12	·	·	10	6	-1.7	·
Cc1cc(Cl)ccc1OCCCC(=O)N1CCN(C)CC1	83	98	76	79	0.25	89
O=C(NCc1ccccn1)NC1CCCCC1	·	·	96	101	·	·
Cn1c(NC(=O)c2cccc(Cn3cc(Cl)cn3)c2)nc2ccccc21	37*	72	92	85	-0.59	50*
CCOC(=O)CSc1nc(NCc2ccco2)c2ccccc2n1	95	90	92	98	-0.26	88
COc1ccc(NC(=S)NCCc2c[nH]c3ccccc23)c(OC)c1	·	·	90	80	·	·
Cc1ccc2nsnc2c1S(=O)(=O)N1CCOCC1	110	100	88	102	0.22	98
O=C(CN1C(=O)C2C3c4ccccc4C(c4ccccc43)C2C1=O)Nc1cccc(C(=O)O)c1 (configuration not stated)	·	·	98	100	·	·
Cc1c(C(=O)N2CCc3ccccc3C2)oc2ccc(S(=O)(=O)N3CC(C)CC(C)C3)cc12 (configuration not stated)	·	·	56	58	·	·
CC(=O)CCS(=O)(=O)c1ccc(Oc2ccc(S(=O)(=O)CCC(C)=O)cc2)cc1	1.3*	94	63	78	2.8	11*
COc1ccc2nc(NC(=O)C3CCCN(S(=O)(=O)c4c(C)noc4C)C3)sc2c1 (configuration not stated)	35*	86	54	46	·	101
CCn1c(=N)n(CC(=O)C23CC4CC(CC(C4)C2)C3)c2ccccc21	29*	3.4*	60	65	-0.49	110
CC(CNc1ccccc1O)C(=O)O (configuration not stated)	·	·	70	68	·	·
COCCn1c(SCC(=O)N2CCCc3ccccc32)nc2cccnc21	19*	87	77	81	-0.47	108
Cc1ccc(N(CC(=O)Nc2ccccc2-c2ccccc2)S(=O)(=O)c2ccccc2)c(C)c1	·	·	47	58	·	·
SMILES	H69AR growth 86K	HUVEC prolif 384	bCat KO growth	PTEN del growth	PTK2B oligo ant	Fibroblast inh
Cc1ccc(-n2c(SCC(=O)NCc3ccco3)nc3sc4c(c3c2=O)CC(C)(C)SC4)cc1	54	92	65	57	-0.52	105
COc1cccc2sc(Nc3nc(-c4ccccn4)cs3)nc12	·	·	4.3*	2.6*	-1.6	·
Cn1c(C(C#N)C(=O)c2ccco2)nc2ccccc21 (configuration not stated)	33*	89	74	73	0.2	80
Cc1cc([N+](=O)[O-])nn1CC(=O)NCc1ccco1	·	·	94	99	0.72	·
COc1ccccc1OCCCCN1CCN(c2ccccc2OC)CC1	75	58	56	60	2.3	97
O=C(CC(SCCO)c1ccc2c(c1)OCO2)c1cccs1 (configuration not stated)	4.3*	95	7	10	1.8	·
N#CC(C#N)=C1C=CC=CN1/C(=C\c1ccco1)C(=O)c1ccc(Cl)cc1	·	·	2.4*	2.2*	·	·
COc1ccc(-c2c(-c3ccc(OCC(=O)NN)cc3O)n[nH]c2C(F)(F)F)cc1	·	·	90	98	·	·
O=[N+]([O-])c1ccc(N2CCN(S(=O)(=O)c3ccccc3)CC2)cc1NCc1cccnc1	·	·	72	79	-3.7*	·
Cn1c(=O)c2cn(Cc3ccc(Cl)cc3)cc2n(C)c1=O	89	85	92	97	0.46	93
N#C/C(C(=O)NCc1ccccc1)=C1/N=C(NC(=O)c2cccs2)c2ccccc21	·	·	86	81	·	·
O=C(/C=C/c1ccc(Br)cc1)c1ccc(NC2=NCCCS2)cc1	·	·	3.2*	2.4*	·	·
CCC(Sc1nc2cc(OC)c(OC)cc2c(=O)n1Cc1ccco1)C(=O)NCCOC (configuration not stated)	65	90	94	92	0.15	97
C#CCSc1nsc(SCC#C)c1C#N	·	·	2.7*	5	-0.6	·
CCC1(C)Cc2c(sc3c2c(=O)n(C)c2nnc(SCc4ccccc4)n32)CO1 (configuration not stated)	15*	70	72	71	-0.04	100
O=C(Nc1ccc2snnc2c1)Nc1cccc2ccccc12	9.3*	60	9	4	-0.96	92
CCOc1cc(CNCCCN2CCOCC2)cc(Br)c1OCC(=O)Nc1cccc(C(F)(F)F)c1	·	·	1.9*	1.5*	0	·
O=C(Cn1nnc2ccccc21)OCC(=O)c1ccccc1	96	95	95	90	-0.35	97
Cc1cc(N2CCCCCC2)nc2ccc(F)cc12	·	·	·	·	0.99	·
Cc1cc(C(=O)CN2C(=O)NC(c3ccccc3)(c3ccccc3)C2=O)c(C)n1Cc1ccco1	94	97	65	68	0.29	101
CCOc1cc(C)c(Cl)cc1S(=O)(=O)n1cnc2ccccc21	39*	77	98	88	0.39	97
